Compound activity from PubChem BioAssay.
Hits are enriched below; roughly 1.3% of the tested compounds scored in any of these assays.
PERK inhibitor = block of dimerizer-induced PERK translation repression, primary screen, PERK inhibitor project, CHO PERK-DD cells, SEAP luminescence, HTS | Eukaryotic translation initiation factor 2-alpha kinase 3 (Homo sapiens), Q9NZJ5 | CHO PERK-DD fusion, SEAP luminescence translation reporter | inhibition, % at 5.6 µM | 220,000 tested, 0.17% active | AID 1416, 2008;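 active = inhibition above the mean inhibition of all tested compounds plus 3 SD, set separately per screening campaign, cut at about 2.9% in these data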;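 note: PERK kinase domain activated by AP20187 dimerizer at 100 nM; 0% = DMSO with dimerizer and 100% = rapamycin at 8.4 µM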
Hck-Nef inh = inhibitors of Nef-activated human Hck kinase, primary screen, biochemical, Z-Lyte FRET, 384-well, Hck-YEEI. Tyrosine-protein kinase HCK (Homo sapiens), P08631. Recombinant Hck-YEEI plus Nef, Z-Lyte FRET kinase assay. inhibition, % at 20 µM. 220,000 tested, 0.68% active. AID 463187, 2010;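 active = Hck-Nef kinase inhibition above about 50%, limit read from the data; inactive = inhibition below that limit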;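 note: 0% = DMSO with Hck plus Nef and 100% = Hck alone without Nef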
Rad51 HR inh = human RAD51 strand exchange inhibitors, primary screen, biochemical, fluorescence; DNA repair protein RAD51 homolog 1 (Homo sapiens), Q06609; hRad51 DNA strand exchange, fluorescence dequenching; inhibition, % at 10 µM; 200,000 tested, 0.085% active; AID 1385, 2008;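 active = inhibition above 40% at the single screening dose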;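 note: 0% = DMSO control wells and 100% = blanks with heterologous ssDNA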
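Test system: preformed human Rad51 ssDNA filaments; also added: Donor/quencher-labelled 47-bp dsDNA substrate; doses: 10 µM final, single point; times: 37 °C 15-min filament assembly, 30-min compound preincubation, 15-min exchange; detection: FRET fluorescence dequenching, excitation 485 nm, emission 520 nm; read-out basis: Fluorescence-based percent inhibition, control- and blank-normalised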
PKD1 inh = inhibitors of human PKD1 kinase, biochemical, fluorescence polarization | Serine/threonine-protein kinase D1 (Homo sapiens), Q15139 | PKD1 kinase fluorescence polarization assay | inhibition, % (test concentration not listed) | 200,000 tested, 0.056% active | AID 797, 2007; in the data active = inhibition above about 50%
Mdm2 ligase inh = MDM2-luciferase reporter signal enhancers, primary screen, MDM2 E3 ligase inhibitor project, cell-based, luminescence, 1536-well; signal enhancement, % at 5 µM; cell-based MDM2 ubiquitination luciferase reporter, 2 h; 0 = plate control, 100 = twice control, blank-subtracted; E3 ubiquitin-protein ligase Mdm2 (Homo sapiens), Q00987; 210,000 tested, 0.11% active;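 active = signal enhancement of 30% or more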;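 note: luminescence tracks abundance of the self-degrading MDM2-luciferase fusion protein; higher signal means inhibition of MDM2 E3 ligase activity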
Target sequence (Q00987 whole entry, looked up, the tested form may be a part): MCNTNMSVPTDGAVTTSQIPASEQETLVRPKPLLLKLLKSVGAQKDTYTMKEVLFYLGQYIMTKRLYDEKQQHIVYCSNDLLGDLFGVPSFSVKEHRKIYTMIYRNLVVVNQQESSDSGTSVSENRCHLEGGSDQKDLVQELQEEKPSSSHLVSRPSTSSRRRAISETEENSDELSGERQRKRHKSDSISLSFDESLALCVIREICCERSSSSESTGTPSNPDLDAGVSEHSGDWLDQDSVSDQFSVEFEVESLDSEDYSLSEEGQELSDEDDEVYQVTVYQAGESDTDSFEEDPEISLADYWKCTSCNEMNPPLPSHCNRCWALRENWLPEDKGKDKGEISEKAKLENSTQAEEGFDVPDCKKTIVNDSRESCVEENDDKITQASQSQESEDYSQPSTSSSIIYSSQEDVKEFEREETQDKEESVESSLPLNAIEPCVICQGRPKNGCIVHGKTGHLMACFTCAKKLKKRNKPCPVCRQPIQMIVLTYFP
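System: stable MDM2–luciferase fusion reporter cells / Input: 2000 cells seeded into each well / Schedule: 4 h settle plus 2 h compound, 37 °C / Compound: single-point 5 µM / Buffer or medium: cells held in DMEM / Benchmarks: control and blank well means / Evaluation: percent signal gain over controls, blank-subtracted / Measured by: luciferase luminescence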
TAG inh = inhibitors of triacylglycerol accumulation, primary screen, cell-based, uHTS, fluorescence, H9c2; inhibition, % at 12.5 µM; AID 651582, 2012; H9c2 cells, Nile Red lipid (TAG) fluorescence; cells loaded with 200 µM oleic acid; 230,000 tested, 0.66% active;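 active = pattern-corrected inhibition of lipid staining of at least 50% with the nuclear-stain viability signal not falling by more than 50%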;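 note: 0% = DMSO wells and 100% = triacsin C control wells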
* = called active by the depositor.

For CCc1ccc(C2=NN(c3ccc(S(N)(=O)=O)cc3)C(c3ccc(F)cc3)C2)cc1 (stereo unspecified) the results were PERK inhibitor 0, Hck-Nef inh 74*, Rad51 HR inh 0, PKD1 inh -5, Mdm2 ligase inh -64 and TAG inh 13.
CCN(CC)S(=O)(=O)c1ccc2c(c1)C(=NO)c1cc(S(=O)(=O)N(CC)CC)ccc1-2 was read as PERK inhibitor -1, Hck-Nef inh 7, Rad51 HR inh 8, PKD1 inh -7, Mdm2 ligase inh -2 and TAG inh 53*.
CSc1nc(Oc2ccc(C)cc2)cc(C(F)(F)F)n1 was read as PERK inhibitor 3.6*, Hck-Nef inh 0, Rad51 HR inh -8, PKD1 inh -11 and Mdm2 ligase inh -1.
CC(O)c1nc2ccccc2n1C/C=C/c1ccccc1 (stereo unspecified) was read as PERK inhibitor -1, Hck-Nef inh 7, Rad51 HR inh -1, PKD1 inh -5, Mdm2 ligase inh 1 and TAG inh -17.
CCn1c(=O)c(-[n+]2ccccc2)c(O)c2ccccc21 was read as PERK inhibitor 1, Hck-Nef inh 1, Rad51 HR inh -5, PKD1 inh 18, Mdm2 ligase inh -7 and TAG inh -1.
Screening COc1cccc(/C=N/Nc2nc3ccccc3[nH]2)c1O returned PERK inhibitor 0, Hck-Nef inh 3, Rad51 HR inh 19, Mdm2 ligase inh -18 and TAG inh 59*.
CS(=O)(=O)Nc1cccc(C2=NN(S(C)(=O)=O)C(c3ccccc3)C2)c1 (stereo unspecified) was read as PERK inhibitor 0, Hck-Nef inh 10, Rad51 HR inh 43*, PKD1 inh 10 and Mdm2 ligase inh -1.
For Cc1[nH]c2ccccc2c1/C=N/Nc1ccccc1[N+](=O)[O-] the results were PERK inhibitor 0, Hck-Nef inh 20, Rad51 HR inh 8, PKD1 inh 7, Mdm2 ligase inh -8 and TAG inh 60*.
For CCN(CC)S(=O)(=O)c1cc(NC(=O)Cn2ncc(Cl)c(Cl)c2=O)ccc1C the results were PERK inhibitor 1, Hck-Nef inh 74*, Rad51 HR inh -4, Mdm2 ligase inh 14 and TAG inh 38.
`O=S(=O)(c1ccc(S(=O)(=O)N(Cc2ccccc2)Cc2ccco2)cc1)N1CCCC1` gave PERK inhibitor 1, Hck-Nef inh 3, Rad51 HR inh 2 and PKD1 inh 3.
For C=CCOC(=O)C1=C[C@@H](c2coc3ccccc3c2=O)[C@H](CCCO)[C@@H](OCC)O1 the results were PERK inhibitor 1, Hck-Nef inh 9, Rad51 HR inh -14, PKD1 inh 13 and TAG inh 16.
For CC1(C(=O)NCCOc2ccccc2Cl)CC1(Cl)Cl (stereo unspecified) the results were TAG inh 2.
Screening Cc1cccc(C)c1CC(=O)N1CCOCC1 returned TAG inh -11.
Screening CCn1c(=O)n(CC(=O)Nc2cc(OC)c(OC)c(OC)c2)c(=O)c2ccccc21 returned PERK inhibitor -1, Hck-Nef inh 0, Rad51 HR inh -1, PKD1 inh 3 and Mdm2 ligase inh 37*.
`Cc1ccc(C2=NCCn3nc4cc(C(F)(F)F)ccc4c32)cc1` gave TAG inh 10.
O=C1OCC2=C1C(c1ccccc1)CC(=O)N2c1ccccc1 (stereo unspecified) was read as PERK inhibitor 2, Hck-Nef inh -2, Rad51 HR inh 51*, PKD1 inh 9 and Mdm2 ligase inh -4.
COc1cc2ncnc(NCCc3ccccc3)c2cc1OC was read as PERK inhibitor 0, Hck-Nef inh 59*, Rad51 HR inh 0, PKD1 inh 0, Mdm2 ligase inh -3 and TAG inh -31.
For O=C(Cn1cnc2ccccc2c1=O)Nc1ccc(S(=O)(=O)N2CCCC2)cc1 the results were PERK inhibitor 0, Hck-Nef inh 17, Rad51 HR inh -5, PKD1 inh 1 and Mdm2 ligase inh -27.
CCOc1cccc(C(=O)Nc2ccc3c(c2)OCCO3)c1 was read as TAG inh 2.
For Cc1nnc2sc(-c3ccc(NC(=O)c4ccc(-c5ccc(Cl)cc5Cl)o4)cc3)nn12 the results were PERK inhibitor 0, Hck-Nef inh 87*, Rad51 HR inh -4, PKD1 inh 3 and TAG inh 37.
COc1cccc(-n2cnnc2SC(C)C(=O)NC2CCCC2)c1 (stereo unspecified) was read as TAG inh 5.
For COc1ccc(OCC(=O)N/N=C(\C)CC(=O)Nc2cccc([N+](=O)[O-])c2)cc1 the results were PERK inhibitor 0, Hck-Nef inh 20, Rad51 HR inh -1, PKD1 inh -3, Mdm2 ligase inh 32* and TAG inh 12.
`O=C1CCCC2=C1C1(CCCCC1)N=C(Nc1nc3ccccc3o1)N2` gave PERK inhibitor 0, Hck-Nef inh -23, Rad51 HR inh -2, PKD1 inh -8, Mdm2 ligase inh -2 and TAG inh 14.
Screening O=C(CCl)N=c1sccn1Cc1ccccc1Cl returned PERK inhibitor 0, Hck-Nef inh -1, Rad51 HR inh -1, Mdm2 ligase inh -9 and TAG inh 76*.
CCCCC[C@H](O)/C=C/[C@H]1C=CC(=O)[C@@H]1C/C=C\CCCC(=O)O was read as PERK inhibitor 1, Hck-Nef inh 57*, Rad51 HR inh 0 and PKD1 inh -3.
O=C(CN(c1ccccc1Cl)S(=O)(=O)c1ccccc1)NC1CC2CCC1C2 (stereo unspecified) was read as TAG inh -16.
Screening CCCCn1c(=N)n(CC(=O)c2ccc(Br)s2)c2ccccc21 returned PERK inhibitor 0, Hck-Nef inh 1, Rad51 HR inh 7, Mdm2 ligase inh -7 and TAG inh 70*.
Screening CCOC(=O)C(NC(C)=O)(Nc1ccc(S(=O)(=O)Nc2cc(C)on2)cc1)C(F)(F)F (stereo unspecified) returned PERK inhibitor 0, Hck-Nef inh -7, Rad51 HR inh 41*, PKD1 inh -2, Mdm2 ligase inh 2 and TAG inh -4.
For Cc1c(C(=O)OCC2CCCO2)[nH]c2c1C(=O)CC(c1ccco1)C2 (stereo unspecified) the results were PERK inhibitor -1, Hck-Nef inh 6, Rad51 HR inh -3, PKD1 inh 5, Mdm2 ligase inh -5 and TAG inh 56*.
For O=C1c2ccccc2NC(c2cccc(O)c2)N1Cc1ccco1 (stereo unspecified) the results were PERK inhibitor 1, Hck-Nef inh 6, Rad51 HR inh 5, Mdm2 ligase inh -11 and TAG inh -11.
